Measurements published in the M2OR odorant receptor database.

Molecular target: T1, OR5M3 (Homo sapiens) (UniProt Q8NGP4)
T1 sequence (whole entry): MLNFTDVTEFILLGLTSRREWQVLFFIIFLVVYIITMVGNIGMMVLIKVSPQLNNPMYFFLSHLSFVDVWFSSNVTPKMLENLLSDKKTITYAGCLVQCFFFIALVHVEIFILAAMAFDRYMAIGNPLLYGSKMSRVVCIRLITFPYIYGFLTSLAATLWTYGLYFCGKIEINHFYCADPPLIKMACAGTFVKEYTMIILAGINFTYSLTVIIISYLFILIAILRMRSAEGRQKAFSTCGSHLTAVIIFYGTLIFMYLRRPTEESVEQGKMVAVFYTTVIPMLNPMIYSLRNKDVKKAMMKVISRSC
Conditions: stereoisomer not certain
How it was run: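 Values were gathered from published papers (main text and supplementary material), with extra details requested from the original authors when needed, and checked for typos and inconsistencies. Each receptor–molecule pair is called responsive (active) if the original authors judged the measured signal statistically different from baseline, and non-responsive (inactive) otherwise. Assay methods varied by source, often transient mammalian cell-line luciferase assays. Recorded details include cell line, G-protein, co-transfected protein and tags.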

Odorant receptor agonist call, inactive:
COc1cccc(OC)c1O, CCCCC(C)CCC(=O)O (stereo not drawn), CSCCC=O, CCCC(=O)OCC, CC=CC(=O)C(C)CC (stereo not drawn), CCCC=CC=O, CC1=CC(=O)C(C)O1 (stereo not drawn), CC1=CCC2CC1C2(C)C (stereo not drawn), CCC(=O)C(C)=O, CC(C)CCO, CCCCCCCCCC(=O)OCC, CCC(=O)C(C)S (stereo not drawn), CCCCCC=CCCC=O, CCOC(=O)C(C)CC (stereo not drawn), CCCCCCCC(=O)[O-].[H+], CC(=O)OCCc1ccccc1, CCOC(=O)CC(C)C, CCC(S)C(C)=O (stereo not drawn), CCCCC=CC=O, CCC=CCCC=CC=O, CC(=O)c1ccc(C)cc1, CCCSSSCCC, CC(=O)O, CCCC(S)CCO (stereo not drawn), CC(C)(S)CCOC=O, CCOC(=O)C1CCCCC1, CCCCCCO, CC1=CCOC1=O, CSSc1ccoc1C, CCC=CCC=O, Cc1cccc(C)c1O, C=C1CCC2(C(C)C)CC12 (stereo not drawn), CCCCCCCCC1CCC(=O)O1 (stereo not drawn)
